# Measured values published in ChEMBL document CHEMBL1152805, “Dual inhibitors of phosphodiesterase-4 and serotonin reuptake” (J Med Chem, 2009).
# Active and inactive are the calls of the source. The rule behind the calls is not given here.
# Assays:
# Mus musculus [1] = assay: Antidepressant activity in BALB/c mouse assessed as decrease in immobility duration at 37.4 umol/kg, ip administered 30 mins prior to test by forced swimming test; assay type: functional, organism-based
# Summary of the method: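 Acute dosing in male Balb/c mice (22.4 ± 0.1 g). Drug in 0.9% saline with 5% DMSO, given i.p. 30 min before the forced-swim test. Swim pretest once daily on 2 successive days, then test 24 h later. Each session was 6 min in a cylinder filled to 28 cm with water at 23 ± 1°C, scoring immobility duration. n = 10–11; ANOVA with Dunnett's test.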
# Mus musculus [2] = assay: Antidepressant activity in BALB/c mouse assessed as decrease in immobility duration at 37.4 umol/kg, ip administered 23 hrs, 5 hrs and 1 hr prior to test measured after 4 weeks by forced swimming test; assay type: functional, organism-based
# Summary of the method: (§1)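 Male Balb/c mice (22.4 ± 0.1 g), second session run 4 weeks after the first. Drug in 0.9% saline with 5% DMSO (vehicle alone as control), given i.p. 23, 5 and 1 hr before the forced-swim test, with no pretest training. Each mouse was placed 6 min in a water-filled cylinder (23 ± 1°C) and immobility duration recorded. n = 10–11; one-way ANOVA with Dunnett's test.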
# [3] = target: T1, Sodium-dependent dopamine transporter (Homo sapiens, UniProt Q01959); assay: Displacement of [3H]dopamine from human recombinant DAT expressed in HEK293 cells by scintillation counting; assay type: cell-based
# T1 sequence (Q01959 whole entry): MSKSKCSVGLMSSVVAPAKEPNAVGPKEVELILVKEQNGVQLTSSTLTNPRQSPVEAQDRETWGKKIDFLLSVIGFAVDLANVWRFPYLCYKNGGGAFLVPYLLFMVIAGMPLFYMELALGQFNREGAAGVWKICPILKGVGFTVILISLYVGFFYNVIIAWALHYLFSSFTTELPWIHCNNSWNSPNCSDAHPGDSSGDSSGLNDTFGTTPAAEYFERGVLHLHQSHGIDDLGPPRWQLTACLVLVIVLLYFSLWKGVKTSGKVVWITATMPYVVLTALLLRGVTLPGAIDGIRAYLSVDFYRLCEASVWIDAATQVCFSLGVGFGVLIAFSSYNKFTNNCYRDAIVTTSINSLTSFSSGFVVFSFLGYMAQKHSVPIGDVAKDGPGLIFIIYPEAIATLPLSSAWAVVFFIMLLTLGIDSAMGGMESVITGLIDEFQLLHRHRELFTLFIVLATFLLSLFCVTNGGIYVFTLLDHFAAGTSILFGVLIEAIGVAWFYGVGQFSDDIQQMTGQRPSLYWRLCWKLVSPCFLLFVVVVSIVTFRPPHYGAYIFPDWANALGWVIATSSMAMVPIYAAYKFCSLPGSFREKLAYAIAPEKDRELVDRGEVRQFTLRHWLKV
# Summary of the method: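 Suspended HEK-hDAT cells preincubated 10 min at 25 °C with test compound in Krebs-HEPES buffer. [3H]dopamine then added (20 nM final) for 10 min. Uptake stopped by filtration onto polyethylenimine-soaked GF/C filters, and radioactivity counted. Specific uptake defined with 5 µM mazindol. Triplicates, 3–4 experiments; Ki by Cheng-Prusoff.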
# [4] = target: T2, Sodium-dependent serotonin transporter (Homo sapiens, UniProt P31645); assay type: cell-based, HEK293
# T2 sequence (P31645 whole entry): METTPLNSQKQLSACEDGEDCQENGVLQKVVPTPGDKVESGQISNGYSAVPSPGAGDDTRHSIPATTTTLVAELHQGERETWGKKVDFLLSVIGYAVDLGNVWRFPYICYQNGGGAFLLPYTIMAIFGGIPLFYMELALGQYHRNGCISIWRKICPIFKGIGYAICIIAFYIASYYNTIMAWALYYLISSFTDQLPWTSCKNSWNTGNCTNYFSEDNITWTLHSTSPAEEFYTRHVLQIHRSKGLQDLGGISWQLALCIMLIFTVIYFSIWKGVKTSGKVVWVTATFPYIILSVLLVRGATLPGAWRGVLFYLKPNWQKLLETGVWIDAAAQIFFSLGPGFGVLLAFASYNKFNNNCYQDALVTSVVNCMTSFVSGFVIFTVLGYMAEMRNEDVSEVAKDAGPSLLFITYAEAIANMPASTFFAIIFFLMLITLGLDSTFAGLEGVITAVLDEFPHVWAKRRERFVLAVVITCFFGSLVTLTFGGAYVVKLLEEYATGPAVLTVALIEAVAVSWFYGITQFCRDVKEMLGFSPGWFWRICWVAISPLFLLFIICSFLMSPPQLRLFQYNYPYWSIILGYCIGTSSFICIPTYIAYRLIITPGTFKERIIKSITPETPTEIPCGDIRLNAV
# [5] = target: T1, Sodium-dependent dopamine transporter; assay: Displacement of [125I]RTI-55 from human recombinant DAT expressed in HEK293 cells by scintillation counting; assay type: cell-based
# [6] = target: T2, Sodium-dependent serotonin transporter; assay: biochemical; assay type: cell-based, HEK293
# Mus musculus [7] = assay: Antidepressant activity in ICR mouse assessed as decrease in immobility duration at 40 mg/kg, ip by forced swimming test; assay type: functional, organism-based; set-up: dose 40 mg/kg
# Mus musculus [8] = assay: Antidepressant activity in BALB/c mouse assessed as decrease in immobility duration at 20 mg/kg, ip administered 30 mins prior to test by forced swimming test; assay type: functional, organism-based; set-up: dose 20 mg/kg
# Summary of the method: (§2)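 Acute dosing in male Balb/c mice (22.4 ± 0.1 g), i.p. 30 min before the forced-swim test. Vehicle was saline with 5% DMSO. Pretest swims were given on two successive days, then the test 24 h later. Each swim lasted 6 min in a cylinder of water 28 cm deep at 23 ± 1°C, scoring immobility (upright floating). n = 10–11. One-way ANOVA with Dunnett's test.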
# Mus musculus [9] = assay: Antidepressant activity in BALB/c mouse assessed as decrease in immobility duration at 32.3 umol/kg, ip administered 23 hrs, 5 hrs and 1 hr prior to test measured after 4 weeks by forced swimming test; assay type: functional, organism-based
# Summary of the method: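 Male Balb/c mice received subchronic i.p. dosing at 23, 5 and 1 hr before the forced-swim test, with no pretest training. This session ran 4 weeks after the acute session. Vehicle was saline with 5% DMSO. The swim lasted 6 min in a cylinder of water 28 cm deep at 23 ± 1°C, scoring immobility duration. n = 10–11. One-way ANOVA with Dunnett's test.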
# Mus musculus [10] = assay: Antidepressant activity in ICR mouse assessed as decrease in immobility duration at 65 umol/kg, ip administered 30 mins prior to test by forced swimming test; assay type: functional, organism-based
# Mus musculus [11] = assay: Antidepressant activity in BALB/c mouse assessed as decrease in immobility duration at 35.5 umol/kg, ip administered 30 mins prior to test by forced swimming test; assay type: functional, organism-based; summary of the method: as §2
# Mus musculus [12] = assay: Antidepressant activity in ICR mouse assessed as decrease in immobility duration at 0.5 umol/kg, ip administered 30 mins prior to test by forced swimming test; assay type: functional, organism-based
# Summary of the method: (§3)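 Male ICR mice (26.2 ± 0.3 g), 12 h light cycle. Drug in 0.9% saline with 5% DMSO, given i.p. 30 min before the forced-swim test. Lower doses were tested first, then higher doses 1 week later after re-randomization. Swim pretest on 2 successive days, test 24 h later: 6 min in a cylinder with 28 cm of water at 23 ± 1°C, recording immobility. n = 9–11; ANOVA with Dunnett's test.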
# Mus musculus [13] = assay: Antidepressant activity in ICR mouse assessed as decrease in immobility duration at 5 umol/kg, ip administered 30 mins prior to test after 1 week by forced swimming test; assay type: functional, organism-based; summary of the method: as §3
# Mus musculus [14] = assay: Antidepressant activity in BALB/c mouse assessed as decrease in immobility duration at 1 mg/kg, ip administered 23 hrs, 5 hrs and 1 hr prior to test measured after 4 weeks by forced swimming test; assay type: functional, organism-based; set-up: dose 1 mg/kg; summary of the method: as §1
# Mus musculus [15] = assay: Antidepressant activity in ICR mouse assessed as decrease in immobility duration at 1 umol/kg, ip administered 30 mins prior to test by forced swimming test; assay type: functional, organism-based; summary of the method: as §3
# Mus musculus [16] = assay: Antidepressant activity in ICR mouse assessed as decrease in immobility duration at 10 umol/kg, ip administered 30 mins prior to test after 1 week by forced swimming test; assay type: functional, organism-based; summary of the method: as §3
# [17] = Metabolic stability in mouse liver microsomes assessed as half life at 40 uM after 60 mins by HPLC in presence of NADPH; assay type: ADME, Microsome; conditions: 1 h
# Summary of the method: (§4)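 Liver microsomes (0.5 mg protein) in potassium phosphate buffer, pH 7.4, with an NADPH-generating system (NADP+, glucose-6-phosphate, G6P dehydrogenase), DETAPAC and MgCl2. Test compound added at 40 µM and incubated at 37 °C with shaking. Samples stopped with CH2Cl2/2-propanol at 0, 10, 25, 40 and 60 min. Substrate loss measured by HPLC and half-life calculated.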
# Liver microsomes = assay: Metabolic stability in human liver microsomes assessed as half life after 60 mins by HPLC in presence of NADPH; assay type: ADME, Microsome; conditions: 1 h; summary of the method: as §4
# [18] = target: 3',5'-cyclic-AMP phosphodiesterase 4D (Homo sapiens, UniProt Q08499); assay: Inhibition of human recombinant PDE4D3
# Sequence of 3',5'-cyclic-AMP phosphodiesterase 4D (Q08499 whole entry): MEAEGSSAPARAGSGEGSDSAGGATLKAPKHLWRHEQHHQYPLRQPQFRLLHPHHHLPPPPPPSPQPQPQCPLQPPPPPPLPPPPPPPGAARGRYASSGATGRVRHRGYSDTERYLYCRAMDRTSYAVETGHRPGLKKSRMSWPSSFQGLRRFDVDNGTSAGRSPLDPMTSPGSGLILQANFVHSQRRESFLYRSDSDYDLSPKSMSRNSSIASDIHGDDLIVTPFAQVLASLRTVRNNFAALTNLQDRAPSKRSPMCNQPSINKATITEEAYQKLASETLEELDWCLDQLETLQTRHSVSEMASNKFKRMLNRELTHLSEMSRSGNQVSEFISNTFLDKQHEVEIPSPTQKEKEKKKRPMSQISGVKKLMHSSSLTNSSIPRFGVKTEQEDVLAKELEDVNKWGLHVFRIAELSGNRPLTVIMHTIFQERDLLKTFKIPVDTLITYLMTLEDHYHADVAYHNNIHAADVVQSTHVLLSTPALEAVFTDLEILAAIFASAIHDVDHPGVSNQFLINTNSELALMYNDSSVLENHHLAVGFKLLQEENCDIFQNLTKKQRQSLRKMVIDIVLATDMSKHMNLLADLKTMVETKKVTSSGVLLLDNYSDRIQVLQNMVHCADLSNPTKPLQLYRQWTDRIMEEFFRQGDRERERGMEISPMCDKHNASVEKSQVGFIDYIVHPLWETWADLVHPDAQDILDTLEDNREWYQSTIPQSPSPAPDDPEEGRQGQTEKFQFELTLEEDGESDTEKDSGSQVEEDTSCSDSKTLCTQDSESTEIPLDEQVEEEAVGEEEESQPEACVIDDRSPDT
# [19] = target: 3',5'-cyclic-AMP phosphodiesterase 4B (Homo sapiens, UniProt Q07343); assay: Inhibition of human recombinant PDE4B3 assessed as inhibition of cAMP hydrolysis
# Sequence of 3',5'-cyclic-AMP phosphodiesterase 4B (Q07343 whole entry): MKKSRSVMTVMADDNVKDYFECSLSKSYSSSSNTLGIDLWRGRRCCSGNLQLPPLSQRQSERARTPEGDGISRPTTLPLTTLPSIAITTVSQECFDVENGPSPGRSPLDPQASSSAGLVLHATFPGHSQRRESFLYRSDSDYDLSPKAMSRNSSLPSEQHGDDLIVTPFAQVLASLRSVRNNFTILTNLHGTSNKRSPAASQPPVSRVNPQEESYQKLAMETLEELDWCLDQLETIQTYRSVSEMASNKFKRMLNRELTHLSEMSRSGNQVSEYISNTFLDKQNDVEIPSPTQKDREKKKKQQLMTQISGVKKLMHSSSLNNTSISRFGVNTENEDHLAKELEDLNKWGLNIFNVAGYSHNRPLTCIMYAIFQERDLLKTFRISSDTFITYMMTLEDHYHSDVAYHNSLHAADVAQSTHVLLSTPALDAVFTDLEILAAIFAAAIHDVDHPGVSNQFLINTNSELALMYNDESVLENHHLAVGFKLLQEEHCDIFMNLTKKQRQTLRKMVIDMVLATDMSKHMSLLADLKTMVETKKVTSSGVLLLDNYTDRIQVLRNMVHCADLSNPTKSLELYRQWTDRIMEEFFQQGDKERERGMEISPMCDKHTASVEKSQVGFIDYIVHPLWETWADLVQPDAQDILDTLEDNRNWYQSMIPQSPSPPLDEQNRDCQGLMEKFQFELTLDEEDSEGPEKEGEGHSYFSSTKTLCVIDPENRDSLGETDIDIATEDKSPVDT
# [20] = target: 3',5'-cyclic-AMP phosphodiesterase 4A (Homo sapiens, UniProt P27815); assay: Inhibition of human recombinant PDE4A1 assessed as inhibition of cAMP hydrolysis
# Sequence of 3',5'-cyclic-AMP phosphodiesterase 4A (P27815 whole entry): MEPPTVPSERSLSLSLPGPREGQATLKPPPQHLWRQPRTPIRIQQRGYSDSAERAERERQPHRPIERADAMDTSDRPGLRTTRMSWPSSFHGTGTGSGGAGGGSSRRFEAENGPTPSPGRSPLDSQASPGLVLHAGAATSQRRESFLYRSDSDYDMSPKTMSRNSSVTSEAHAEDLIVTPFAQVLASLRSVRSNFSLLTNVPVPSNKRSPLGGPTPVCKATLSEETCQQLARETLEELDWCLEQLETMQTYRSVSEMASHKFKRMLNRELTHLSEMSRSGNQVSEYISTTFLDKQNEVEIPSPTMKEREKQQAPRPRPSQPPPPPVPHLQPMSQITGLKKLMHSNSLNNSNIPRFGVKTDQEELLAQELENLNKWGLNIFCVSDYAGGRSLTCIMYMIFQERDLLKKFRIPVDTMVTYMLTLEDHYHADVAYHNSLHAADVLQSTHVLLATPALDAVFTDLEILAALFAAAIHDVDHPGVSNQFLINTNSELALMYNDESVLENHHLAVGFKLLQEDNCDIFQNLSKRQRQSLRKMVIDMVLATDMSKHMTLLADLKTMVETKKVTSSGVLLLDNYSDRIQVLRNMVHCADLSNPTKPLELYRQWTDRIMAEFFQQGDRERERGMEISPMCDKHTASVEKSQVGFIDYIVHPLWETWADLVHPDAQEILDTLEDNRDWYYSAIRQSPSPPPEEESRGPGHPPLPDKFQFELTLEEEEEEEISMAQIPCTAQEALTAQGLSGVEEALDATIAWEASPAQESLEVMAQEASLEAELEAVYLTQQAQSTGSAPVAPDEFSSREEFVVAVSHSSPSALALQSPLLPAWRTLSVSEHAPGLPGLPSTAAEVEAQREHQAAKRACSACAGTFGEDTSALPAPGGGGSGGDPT
# [21] = target: T3, Sodium-dependent noradrenaline transporter (Homo sapiens, UniProt P23975); assay: Displacement of [125I]RTI-55 from human recombinant NET expressed in HEK293 cells by scintillation counting; assay type: cell-based
# T3 sequence (P23975 whole entry): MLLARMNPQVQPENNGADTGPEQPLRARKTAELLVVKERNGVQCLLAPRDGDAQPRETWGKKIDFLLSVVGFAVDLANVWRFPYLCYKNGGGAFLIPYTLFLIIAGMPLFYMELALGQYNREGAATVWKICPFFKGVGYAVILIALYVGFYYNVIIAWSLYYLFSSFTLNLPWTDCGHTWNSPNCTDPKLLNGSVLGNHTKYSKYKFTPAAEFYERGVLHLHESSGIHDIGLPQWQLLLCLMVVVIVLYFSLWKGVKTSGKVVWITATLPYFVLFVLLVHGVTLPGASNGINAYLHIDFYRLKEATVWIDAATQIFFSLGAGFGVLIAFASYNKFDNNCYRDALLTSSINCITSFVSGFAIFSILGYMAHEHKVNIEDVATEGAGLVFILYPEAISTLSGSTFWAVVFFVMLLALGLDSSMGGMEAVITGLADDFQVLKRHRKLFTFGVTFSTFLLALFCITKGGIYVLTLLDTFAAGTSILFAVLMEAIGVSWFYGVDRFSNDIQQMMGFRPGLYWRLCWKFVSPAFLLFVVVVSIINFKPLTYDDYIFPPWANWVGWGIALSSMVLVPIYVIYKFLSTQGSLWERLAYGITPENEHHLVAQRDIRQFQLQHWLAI
# [22] = target: T3, Sodium-dependent noradrenaline transporter; assay: Displacement of [3H]norepinephrine from human recombinant NET expressed in HEK293 cells by scintillation counting; assay type: cell-based
# Mus musculus [23] = assay: Antidepressant activity in ICR mouse assessed as decrease in immobility duration at 0.5 mg/kg, ip once a day for 8 days by forced swimming test; assay type: functional, organism-based; set-up: dose 0.5 mg/kg
# Mus musculus [24] = assay: Antidepressant activity in ICR mouse assessed as decrease in immobility duration at 0.5 mg/kg, ip by forced swimming test; assay type: functional, organism-based; set-up: dose 0.5 mg/kg
smiles,measurement,setting,value
COc1ccc(F)cc1CCC1CCC(CCN)O1 (configuration not stated),Activity,Mus musculus [1],inactive
same,Activity,Mus musculus [2],inactive
COc1ccc(C2=NN(CCCCCBr)C(=O)[C@@H]3CC=CC[C@H]23)cc1OC (racemic),IC50,[3],> 100 µM
same,IC50,[4],> 100 µM
same,Ki,[5],> 100 µM
same,Ki,[6],> 100 µM
CNCCC(Oc1ccc(C(F)(F)F)cc1)c1ccccc1 (configuration not stated),Activity,Mus musculus [7],Active
same,Activity,Mus musculus [8],inactive
same,Activity,Mus musculus [9],inactive
same,Activity,Mus musculus [10],Active
COc1ccc(F)cc1CCCC1CCC(CCN)O1 (configuration not stated),Activity,Mus musculus [11],inactive
COc1ccc(F)cc1CCC1CCC(CCNCCCCCN2N=C(c3ccc(OC)c(OC)c3)[C@H]3CC=CC[C@H]3C2=O)O1 (mixture of isomers),IC50,[3],3.56 µM
same,IC50,[4],0.127 µM
same,Activity,Mus musculus [12],Active
same,Activity,Mus musculus [13],Active
same,Activity,Mus musculus [14],inactive
same,Activity,Mus musculus [15],Active
same,Activity,Mus musculus [16],Active
same,t1/2,[17],2.565 h
same,Stability,Liver microsomes,Stable
same,Ki,[18],0.002 µM
same,Ki,[19],0.199 µM
same,Ki,[20],> 1 µM
same,Ki,[5],2.48 µM
same,Ki,[6],0.156 µM
COc1ccc(F)c(CCCC2CCC(CCNCCCCCN3N=C(c4ccc(OC)c(OC)c4)[C@H]4CC=CC[C@H]4C3=O)O2)c1 (mixture of isomers),Ki,[21],7.44 µM
same,IC50,[3],5.34 µM
same,IC50,[22],7.44 µM
same,Stability,[17],Stable
same,Stability,Liver microsomes,Stable
same,Ki,[18],0.0012 µM
same,Ki,[19],0.5 µM
same,Ki,[20],> 1 µM
same,Ki,[5],5.34 µM
COc1ccc(C2=NNC(=O)C3CC=CCC23)cc1OC (configuration not stated),Activity,Mus musculus [12],Active
same,Activity,Mus musculus [13],Active
same,Activity,Mus musculus [2],Active
same,Activity,Mus musculus [14],Active
same,Activity,Mus musculus [15],Active
same,Activity,Mus musculus [16],Active
same,t1/2,[17],3.522 h
same,Stability,Liver microsomes,Stable
same,Ki,[19],0.25 µM
same,Ki,[20],> 1 µM
COc1ccc(C2CNC(=O)C2)cc1OC1CCCC1 (configuration not stated),Activity,Mus musculus [23],Active
same,Activity,Mus musculus [24],inactive
CNCCC1CCC(CCc2cc(F)ccc2OC)O1 (configuration not stated),IC50,[3],> 100 µM
